Records with an inconclusive call do not appear. Calls of active or inactive are those of the source.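 Rule for the calls: active = eight-GTPase mean potency score over 50, needing half-effect dose up to 10 µM and response span 30% or more; inconclusive = no clear call, values can overlap the other calls; inactive = the rest.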
How the values were obtained:
Assay in all cases: inhibitors of GTP binding to eight small GTPases, SAR follow-up, biochemical, round 1 SAR, Mg buffer, multiplex flow cytometry (AID 588479)
RacWT = settings: multiplex GST-GTPase beads, Bodipy-GTP binding, wild type; for response, lower = inhibition: at 100 µM (top of the series)
Procedure, shortened: (§1)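 Control set – DMSO wells as high control, 0.5 mM unlabeled GTP as low control · Assay system – GST-GTPase bead multiplex, wild-type and constitutively active forms · Measured by – flow cytometry, green median fluorescence per bead · Evaluation – normalized response, EC50 by four-parameter fit · Times – binding incubation 40–45 min, 4 °C · Reagent – Bodipy-FL-GTP at 100 nM final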

Cdc42ACT = settings: multiplex GST-GTPase beads, Bodipy-GTP binding, constitutively active; for response, lower = inhibition: at 100 µM (top of the series)
Procedure, shortened: as §1

RacACT = settings: multiplex GST-GTPase beads, Bodipy-GTP binding, constitutively active; for response, lower = inhibition: at 100 µM (top of the series)
Procedure, shortened: as §1

RhoWT = settings: multiplex GST-GTPase beads, Bodipy-GTP binding, wild type; for response, lower = inhibition: at 100 µM (top of the series)
Procedure, shortened: as §1

Cdc42WT = settings: multiplex GST-GTPase beads, Bodipy-GTP binding, wild type; for response, lower = inhibition: at 100 µM (top of the series)
Procedure, shortened: as §1

RasACT = settings: multiplex GST-GTPase beads, Bodipy-GTP binding, constitutively active
Procedure, shortened: as §1

| Compound | EC50 (RacWT) | EC50 (Cdc42ACT) | EC50 (RacACT) | EC50 (RhoWT) | EC50 (Cdc42WT) | response, lower = inhibition (RacWT) | response, lower = inhibition (Cdc42ACT) | response, lower = inhibition (RacACT) | response, lower = inhibition (RhoWT) | response, lower = inhibition (Cdc42WT) | EC50 (RasACT) |
| --- | --- | --- | --- | --- | --- | --- | --- | --- | --- | --- | --- |
| CC1(C)Cc2c(sc(NC(=O)Cc3ccccc3)c2C(=O)O)CO1 | – | – | – | – | – | inactive | inactive | inactive | inactive | inactive | – |
| CCOC(=O)c1c(NC(=O)Nc2ccc(F)cc2)sc2c1CCN(C)C2 | – | – | – | – | – | – | inactive | – | – | – | – |
| COC(=O)c1c(N)sc2c1CC(C)(C)OC2 | – | – | – | – | – | – | inactive | – | – | – | – |
| CCOC(=O)c1c(N)sc2ccccc12 | – | – | – | – | – | inactive | inactive | inactive | inactive | inactive | – |
| Cc1ccc(NC(=O)Nc2sc3c(c2C(=O)O)CCN(C)C3)cc1 | – | – | – | – | – | inactive | inactive | inactive | inactive | inactive | – |
| CCOC(=O)c1c(NC(=O)Nc2ccc(C)cc2)sc2c1CCN(C)C2 | – | – | – | – | – | – | inactive | – | – | – | – |

The remaining lines, values ahead:

| EC50 (RacWT) | EC50 (Cdc42ACT) | EC50 (RacACT) | EC50 (RhoWT) | EC50 (Cdc42WT) | response, lower = inhibition (RacWT) | response, lower = inhibition (Cdc42ACT) | response, lower = inhibition (RacACT) | response, lower = inhibition (RhoWT) | response, lower = inhibition (Cdc42WT) | EC50 (RasACT) | Compound |
| --- | --- | --- | --- | --- | --- | --- | --- | --- | --- | --- | --- |
| 58 nM | 60 nM | 59 nM | 65 nM | 64 nM | – | – | – | – | – | – | CC1(C)Cc2c(sc(NC(=S)NC(=O)c3ccccc3F)c2C(=O)O)CO1 |
| 214 nM | 170 nM | 204 nM | 280 nM | 154 nM | – | – | – | – | – | – | CC1(C)Cc2c(sc(NC(=S)NC(=O)c3ccc(Br)cc3)c2C(=O)O)CO1 |
| – | – | 71 nM | 70 nM | 69 nM | inactive | inactive | – | – | – | – | CC1(C)Cc2c(sc(NC(=S)NC(=O)c3ccccc3Br)c2C(=O)O)CO1 |
| 141 nM | 122 nM | 122 nM | 111 nM | 118 nM | – | – | – | – | – | – | COc1cccc(C(=O)NC(=S)Nc2sc3c(c2C(=O)O)CC(C)(C)OC3)c1 |
| 89 nM | 106 nM | 109 nM | 81 nM | 99 nM | – | – | – | – | – | – | CC1(C)CCc2sc(NC(=S)NC(=O)c3ccccc3)c(C(=O)O)c2C1 |
| 471 nM | 465 nM | 466 nM | 499 nM | 493 nM | – | – | – | – | – | – | CC1(C)Cc2c(sc(NC(=S)NC(=O)c3cccc(F)c3)c2C(=O)O)CO1 |
| 133 nM | 143 nM | 142 nM | 139 nM | 127 nM | – | – | – | – | – | – | COc1ccc(C(=O)NC(=S)Nc2sc3c(c2C(=O)O)CC(C)(C)OC3)cc1 |
| – | – | – | – | – | inactive | inactive | inactive | inactive | inactive | 1780 nM | CC1(C)Cc2c(sc(NC(=S)Nc3ccccc3)c2C(=O)O)CO1 |
| – | – | – | – | – | inactive | inactive | inactive | inactive | inactive | – | CC1(C)Cc2c(sc(NC(=S)NC(=O)c3cccc(Br)c3)c2C(=O)O)CO1 |

Source: PubChem BioAssay AID588479 (NMMLSC, 2011)
